In PMC4055946 (Nuclear medicine and biology, 2014):

Tests used:
cathepsin K = molecular target: T1, cathepsin K (Rattus norvegicus, UniProt O35186); test: MicroPET imaging of bone uptake and blocking in rat; details: for radioactivity in actively growing bone regions relative to non-target regions such as muscle: normal rat, microPET, 0-60 min, i.v.
T1 sequence (O35186 115-329): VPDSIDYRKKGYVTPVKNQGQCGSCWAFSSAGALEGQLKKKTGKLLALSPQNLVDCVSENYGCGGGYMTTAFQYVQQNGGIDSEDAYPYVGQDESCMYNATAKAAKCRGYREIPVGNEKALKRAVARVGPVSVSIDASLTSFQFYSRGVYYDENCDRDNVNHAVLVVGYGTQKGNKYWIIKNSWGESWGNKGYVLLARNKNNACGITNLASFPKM

[1] = Rat whole body biodistribution of radioactivity after intravenous injection; format: in vivo; details: female CD rats, i.v., N = 3; for Tissue biodistribution, Bone, avg: femur in its entirety
Summary of the method: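 Female CD rats (N = 6) under light isoflurane got carbon-11 labeled test compound (1.85-4.44 MBq in 5% ethanol/saline) by tail vein. At 5 and 40 min, groups of 3 were anesthetized and killed by decapitation, and tissues were removed. Samples were weighed and counted for carbon-11, and uptake was expressed as % injected dose/g.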

Structure (SMILES): CC(C)(C)CNc1nc(C#N)ncc1C(=O)NCCc1ccc(O[11CH3])cc1 [[^11C]2, 2-cyano-N-(4-[^11C]methoxyphenethyl)-4-(neopentylamino)pyrimidine-5-carboxamide]
- radioactivity in actively growing bone regions relative to non-target regions such as muscle (cathepsin K): 2 to 3 times
- bone uptake of radioactivity after blocking dose of unlabeled ligand (cathepsin K; rat microPET, 2 mg/kg unlabeled 2 ten minutes prior to the radioligand): reduction of bone uptake of radioactivity to essentially levels equivalent to background in non-target tissues

Structure (SMILES): [11CH3]Oc1ccc(CCNC(=O)c2cnc(C#N)nc2NC2CCCCC2)cc1 [[^11C]1, 2-cyano-4-(cyclohexylamino)-N-(4-[^11C]methoxyphenethyl)-pyrimidine-5-carboxamide]
- radioactivity in actively growing bone regions relative to non-target regions such as muscle (cathepsin K): 2 to 3 times
- Tissue biodistribution, Adrenal, avg ([1]; 5 min): 3.57 % injected dose/g
- Tissue biodistribution, Blood, avg ([1]; 5 min): 0.24 % injected dose/g
- Tissue biodistribution, Brain, avg ([1]; 5 min): 0.43 % injected dose/g
- Tissue biodistribution, Heart, avg ([1]; 5 min): 1.23 % injected dose/g
- Tissue biodistribution, Kidney, avg ([1]; 5 min): 2.03 % injected dose/g
- Tissue biodistribution, Liver, avg ([1]; 5 min): 3.02 % injected dose/g
- Tissue biodistribution, Lung, avg ([1]; 5 min): 0.68 % injected dose/g
- Tissue biodistribution, Muscle, avg ([1]; 5 min): 0.11 % injected dose/g
- Tissue biodistribution, Pancreas, avg ([1]; 5 min): 1.68 % injected dose/g
- Tissue biodistribution, Spleen, avg ([1]; 5 min): 1.03 % injected dose/g
- Tissue biodistribution, Bone, avg ([1]; 5 min): 0.26 % injected dose/g
- Tissue biodistribution, Adrenal, avg ([1]; 40 min): 0.51 % injected dose/g
- Tissue biodistribution, Blood, avg ([1]; 40 min): 0.11 % injected dose/g
- Tissue biodistribution, Brain, avg ([1]; 40 min): 0.11 % injected dose/g
- Tissue biodistribution, Heart, avg ([1]; 40 min): 0.19 % injected dose/g
- Tissue biodistribution, Kidney, avg ([1]; 40 min): 0.41 % injected dose/g
- Tissue biodistribution, Liver, avg ([1]; 40 min): 0.68 % injected dose/g
- Tissue biodistribution, Lung, avg ([1]; 40 min): 0.16 % injected dose/g
- Tissue biodistribution, Muscle, avg ([1]; 40 min): 0.11 % injected dose/g
- Tissue biodistribution, Pancreas, avg ([1]; 40 min): 0.56 % injected dose/g
- Tissue biodistribution, Spleen, avg ([1]; 40 min): 0.22 % injected dose/g
- Tissue biodistribution, Bone, avg ([1]; 40 min): 0.14 % injected dose/g
